The test system of series [1] is LINE-1 methylation in MDS-L cells. Kind of series: LINE-1 methylation by bisulfite pyrosequencing in MDS-L cells. To be noted: 100 nmol/L; for LINE-1 methylation level: untreated 88.9%. Format: cell-based, human.
In series [2] the test system is LINE-1 methylation in SKM1 cells. Description: LINE-1 methylation by bisulfite pyrosequencing in SKM1 cells. It counts as cell-based, human. The note with it: 100 nmol/L, untreated 82.7%.
Series [3] has as its system LINE-1 methylation in KG1a cells. Description: LINE-1 methylation by pyrosequencing in KG1a cells. To be noted: 500 nmol/L, untreated 89.1%. Format: cell-based, human.
Series [4] has as its system LINE-1 methylation in Kasumi-1 cells. Kind of series: LINE-1 methylation by pyrosequencing in Kasumi-1 cells. To be noted: 500 nmol/L, untreated 90.7%. It counts as cell-based, human.
Series [5] deals with LINE-1 methylation in HL60 cells. Kind of series: LINE-1 methylation by pyrosequencing in HL60 cells. Format: cell-based, human. The note with it: 500 nmol/L, untreated 83.7.
Series [6] has as its system LINE-1 methylation in THP-1 cells. Description: LINE-1 methylation by pyrosequencing in THP-1 cells. To be noted: 500 nmol/L, untreated 69.0%. It counts as cell-based, human.
The nature of series [7]: Pharmacokinetics in cynomolgus monkeys. Format: in vivo, cynomolgus monkey.
Another series relates to DNMT1. Description: Western blot of DNMT1 in MDS and AML cell lines. Format: cell-based, human. To be noted: 100 or 500 nmol/L; MDS-L, SKM1, HL60, THP-1. For orientation: In western blotting, separated proteins are transferred to a membrane and probed.
Series [8] deals with MDS and AML cells. Kind of series: Cell proliferation. To be noted: dose-dependent. Format: cell-based, human. A digest of the protocol: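 Growth of MDS and AML cell lines was measured by CCK-8 assay after 72 hours of treatment across a dose range. IC50 was derived by nonlinear regression of the dose–response curves.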
The test system of series [9] is MDS and AML cells. Kind of series: Apoptosis of MDS and AML cells. It counts as cell-based, human.
For another series, the system named is MDS-L cells. Kind of series: Flow cytometry of differentiation markers CD11b and HLA-DR. It counts as cell-based, human.
The test system of a further series is SKM1 cells. Description: SKM1 xenograft mouse model. It counts as in vivo, BALB/c Rag-2/JAK3 double-deficient (BRJ) mice. To be noted: twice weekly from day 7 posttransplantation.
The test system of the next series is HL60 cells. Description: HL60 xenograft mouse model. It counts as in vivo, BALB/c Rag-2/JAK3 double-deficient (BRJ) mice. To be noted: for LINE-1 methylation in bone marrow cells / hemoglobin levels: DAC 1.0 mg/kg or OR21 2.7 mg/kg twice weekly; for LINE-1 methylation in bone marrow cells: vehicle 83.7%; for hemoglobin levels: at the time of sacrifice, vehicle 17.5 g/dL; for human CD45-positive cells in PB: day 37, vehicle 2.96%; for CD11b-positive cells in PB: late treatment from day +28, days +35 to +40, vehicle 43.3%. (Xenograft models place foreign cells or tissue in a host animal.)

Series [10] relates to AZA-resistant HL60 (HL60R) cells. Kind of series: AZA-resistant HL60. Format: cell-based, human. The note with it: in vitro; similar extent as DAC, more effectively than AZA.
The test system of another series is HL60R cells. Description: HL60R xenograft model. It counts as in vivo, mice.
Series [11] in a line: Long-term administration safety in BALB/c mice. It counts as in vivo. To be noted: for anemia (hematopoietic toxicity) / survival on long-term administration: high dose: DAC 2.5 mg/kg or OR21 7.5 mg/kg. A digest of the protocol:
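Non-immunodeficient BALB/c mice received long-term dosing of the test compound at 7.5 (high) or 3.7 (low) mg/kg, or a reference hypomethylating agent at 2.5 or 1.25 mg/kg. Anemia and survival were monitored while dosing continued, through at least day 57.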

The conditions of series [12]: mice, Supplementary Table S4, cited from earlier work.
Series [13] can be described thus: Stability of the base moiety in an aqueous environment. The note with it: pH 6.
Setting [14] is: DAC 1.0 mg/kg or OR21 2.7 mg/kg twice weekly from day 5, vehicle 44 days.
Setting [15] is: DAC 1.0 mg/kg or OR21 2.7 mg/kg twice weekly from day 5.
Where [16] appears, read: higher dose: DAC 2.0 mg/kg or OR21 5.4 mg/kg, vehicle 48 days.

Where “and” joins values, the source holds several entries; their conditions need not be identical. Equal values may be shown once. Read-outs that look alike come from different tables or passages of the source. Where only a bound is given, the exact number is not on record here.

A word on the half-life: it is how long it takes for the measured level to halve.

Turning to `CC[Si](CC)(CC)OC[C@H]1O[C@@H](n2cnc(N)nc2=O)C[C@@H]1O` [OR21, 5′-O-triethylsilyl-2′-deoxy-5-azacytidine], the “LINE-1 methylation levels, effect of treatment” value in series [1] is on record as “significantly decreased”. Besides, the LINE-1 methylation level in series [1] is listed as 74.2%; in series [2], 66.9%; in series [3], 82.4%; in [4], 78.6%; in series [5], 76.0%; in series [6], 64.6%. For the same compound, the AUC in [7] (10.9 μmol/kg (3.75 mg/kg) duodenal administration) was 0.25 (±0.14) μmol/L/hour; in series [7] (9.0 mg/kg (26.3 μmol/kg) duodenal administration), 0.45 ± 0.23 µmol/L/h. In addition, the “DNMT1 levels versus untreated cells” value with DNMT1 was “markedly lower”. Moreover, in the series with MDS and AML cells [8], the cell growth result is given as “inhibited growth”. For the same compound, the apoptosis result in the series on MDS and AML cells [9] (MDS and AML cells, dose-dependent) was “induced apoptosis”. Further, the “apoptosis of primary cells” value in the series with MDS and AML cells [9] (primary MDS and AML cells) was “induced apoptosis of primary MDS and AML cells”. Moreover, the “expression of CD11b” value in the series on MDS-L cells is reported as “upregulated”. In addition, the “expression of HLA-DR” value in the series on MDS-L cells was “downregulated”. The “human CD45-positive cells in peripheral blood” value with SKM1 cells (day 28, vehicle 6.40%) is recorded as 0.31%. Moreover, the median overall survival with SKM1 cells (vehicle 29 days) was above 53 days; with HL60 cells (setting [14]) it was 49 days; in the series on HL60 cells (setting [16]) it was 57 days. The “LINE-1 methylation in bone marrow cells” value with HL60 cells is on record as 63.0%. Further, in the series with HL60 cells, the hemoglobin levels was 17.1 g/dL and 17.1(±0.31) g/dL. Moreover, the “human CD45-positive cells in PB” value in the series with HL60 cells (setting [15]) worked out at 0.75%. In addition, the “CD11b-positive cells in PB” value in the series with HL60 cells is on record as 65.5%. The “growth of HL60R cells” value in series [10] is “inhibited growth”. For the same compound, the survival result with HL60R cells (P = 0.0188) was “significantly prolonged survival”. In series [11], the “anemia (hematopoietic toxicity)” value was “developed anemia by day 29, but recovered by day 57”. Besides, the “survival on long-term administration” value in series [11] is “all were still alive after 80 days”. Besides, the “AUC of released DAC” value in series [12] (intraperitoneal 1.59 μmol/L/kg OR21) is 0.38 µmol/L/h. Moreover, the “peak plasma concentration of DAC” value in series [12] (intraperitoneal administration of 1.59 μmol/L/kg OR21) was 0.43 µmol/L. In series [13], this compound gave a half-life of 20 h.
As to `Nc1ncn([C@H]2C[C@H](O)[C@@H](CO)O2)c(=O)n1` [DAC, decitabine, reference compound], the LINE-1 methylation level in [1] turned out to be 75.2%. Moreover, in series [2], the LINE-1 methylation level was 58.4% and 66.9%. For the same compound, the AUC in [7] (10.9 μmol/kg (1.67 mg/kg) intravenous) is on record as 0.49 (±0.17) μmol/L/hour. The “enteric bioavailability” value in [7] (higher dose) is on record as “did not result in enteric bioavailability”. The median overall survival in the series with HL60 cells (setting [14]) turned out to be 46.5 days. Moreover, in the series with HL60 cells, the “LINE-1 methylation in bone marrow cells” value is on record as 56.3%; the hemoglobin levels was 15.6 g/dL and 15.6 (±1.22) g/dL; the “CD11b-positive cells in PB” value was found to be 75.7%. In addition, the “human CD45-positive cells in PB” value in the series with HL60 cells (setting [15]) is 1.67%. For the same compound, the median overall survival in the series with HL60 cells (setting [16]) is 32 days. The toxicity entry with HL60R cells is reported as “severe toxicity”. In series [11], the “anemia (hematopoietic toxicity)” value is “severe anemia” and the “survival on long-term administration” value is reported as “died within 80 days”. Moreover, in series [11] (low dose: DAC 1.25 mg/kg or OR21 3.7 mg/kg), the anemia entry is listed as “more likely than OR21-treated mice to develop anemia”. Also, the “peak plasma concentration of DAC” value in [12] (administration of 0.88 μmol/L/kg DAC (calculated as an AUC equivalent to that of released DAC)) was 0.64 µmol/L. In [13], this compound gave a half-life of around 20 h.
In the case of `Nc1ncn([C@@H]2O[C@H](CO)[C@@H](O)[C@H]2O)c(=O)n1` [AZA, azacitidine], in [1], the “LINE-1 methylation levels, effect of treatment” value is given as “did not decrease” and the LINE-1 methylation level was 88.8%. Besides, the LINE-1 methylation level in series [2] was found to be 72.1%.
